Here are results for 18 molecules from PubChem BioAssay.

A number with no mark means an inactive call. Inconclusive results are not listed. The source made the active and inactive calls.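 Rule for the calls, unless noted: active = cell viability at or below a set limit in both duplicate runs, the limit being the all-compound median minus 4 SD (cut at about 23% in these data, passing the limit was not always enough); inconclusive = no clear call, values can overlap the other calls; inactive = the rest.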

Experiment [1] in a line: S. cerevisiae growth inhibition in permissive medium (OD615), pilot counter-assay for S. cerevisiae lifespan shortening project, permissive growth control (AID 705;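 active = growth inhibition above 25% in both replicates, a cutoff set 3 SD above the mean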). To be noted: OD615, 24 h, at 10 µM, stronger effect = higher value. In short, it runs like this:
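System: Engineered DeaD yeast | Buffer or medium: SC raffinose/galactose permissive medium | Doses: 10 µM single dose, 0.25% DMSO | Times: 24 h exposure, 30 °C | Measured by: OD615 turbidity read | Read-out: Yeast growth inhibition indicated by reduced 24 h OD615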

Experiment [2] is described as follows: S. cerevisiae growth inhibition in restrictive medium, OD615, pilot screen, restrictive growth control, yeast lifespan reduction project (AID 706;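 active = growth inhibition above a set limit, 3 SD over mean compound inhibition, in both replicates, cut at about 43% in these data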;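 note: modified DeaD lifespan yeast strain shifted to restrictive glucose medium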). To be noted: OD615, 48 h, at 10 µM, stronger effect = higher value. In short, it runs like this: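 Assay system: engineered S. cerevisiae DeaD strain; Buffer or medium: CSMM-D glucose medium; Dosing: 10 µM compound, 0.25% DMSO; Times: cell pre-growth 4 h, compound exposure 48 h, 30 °C; Detection: absorbance (optical density) measured at 615 nm.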

A short description of experiment [3]: doxorubicin toxicity protection in MRP-1 cells – H69AR cells, CellTiter-Glo, duplicate, MRP-1 activator project, pilot screen (AID 807;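 active = viability increase at or above a cutoff of the median across tested compounds plus 3 SD, cut at about 8.5% in these data, passing the limit was not always enough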;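 note: compound pretreatment 18-22 h then 72 h combined with doxorubicin; 0% = doxorubicin alone and 100% = vehicle without doxorubicin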). To be noted: H69AR viability with doxorubicin, CellTiter-Glo luminescence; at 10 µM; stronger effect = higher value.
A short description of experiment [4]: viability of HCT116 without oncogenic beta-catenin – human colon tumor cells, pilot screen (AID 823).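 Note: 0% = wells killed by 20 µM Hyamine and 100% = untreated DMSO cell wells.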 Particulars: HCT116 beta-catenin knockout viability, CellTiter-Glo, 60 h; at 10 µM; stronger effect = lower value. Background: In ATP-based viability assays light output follows the ATP content of the culture.
Experiment [5] in a line: viability of PTEN-null HCT116 cells – cell-based, HCT116 clonal line, CellTiter-Glo, pilot screen (AID 824;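 active = viability at or below 27.92% in each of two runs, the all-compound median minus 4 SD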;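 note: 0% = 20 µM Hyamine control and 100% = vehicle cell control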). To be noted: HCT116 PTEN-deleted viability, 60 h, at 10 µM, stronger effect = lower value.
Experiment [6] can be described thus: RAM pathway blockade in budding yeast – dse1pr::URA3 reporter, 5-FOA selection, pilot screen (AID 869;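 active = inhibition over a set limit, the all-compound mean plus 3 SD, in both replicate runs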;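 note: 0% = DMSO wells with no growth and 100% = 10 µM 1-NA-PP1 with full growth; RAM network block rescues cells from 5-FOA so hits raise OD615 growth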). To be noted: S. cerevisiae dse1pr::URA3 5-FOA growth, OD615, 2 d; at 10 µM; stronger effect = higher value; strain carries analog-sensitive mutant Cbk1 kinase.
Experiment [7] is described as follows: RAM signaling pathway blockade in yeast – S. cerevisiae, Pdr1DBD-CYC8 efflux-inhibited sensitized strain, primary screen (AID 1298;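 active = RAM network inhibition above 8.4% in each of two replicates, 3 SD over the compound average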;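 note: 0% = DMSO untreated cells without growth and 100% = 10 µM 1-NA-PP1 full growth; higher means more yeast growth rescued from 5-FOA killing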). To be noted: S. cerevisiae cbk1-as DSE1-URA3 strain, 5-FOA growth OD615, 2 d; at 50 µM; stronger effect = higher value.

`COc1ccc(Nc2cc(C)nc3nc(C)nn23)cc1Cl`: the growth inhibition in experiment [1] was 0.45%; in experiment [2], 13.4%. Also, in experiment [3], the viability increase was -3.91%. Also, the viability in experiment [4] was 101%; in experiment [5], 93.5%. The inhibition in experiment [6] is -0.465%. The RAM network inhibition in experiment [7] is -0.01%.

As for `CC(c1ccccc1)C1C(C#N)=C(N)OC2=C1C(=O)CC(C)(C)C2` (stereo unspecified), the growth inhibition is -6.48% in experiment [1] and -7.79% in experiment [2]. Moreover, the viability increase in experiment [3] was -5.71%. For the same molecule, the viability in experiment [4] was 78.4%; in experiment [5], 78.9%. Besides, the inhibition in experiment [6] is 1.78%. Moreover, the RAM network inhibition in experiment [7] is 25.6% (active).

In the case of `Cc1ccc(C)c(S(=O)(=O)Nc2ccc(O)cc2)c1`, the growth inhibition in experiment [1] is -9.59%; in experiment [2], 11.7%. Also, the viability increase in experiment [3] is -2.63%. For the same molecule, the viability is 101% in experiment [4] and 97% in experiment [5]. In addition, the inhibition in experiment [6] is 1.44%. Further, the RAM network inhibition in experiment [7] is 2.77%.

With `CC(=O)NC(C)c1nc2ccccc2n1Cc1ccccc1F` (stereo unspecified), the growth inhibition in experiment [1] is -5.38%; in experiment [2], -3.36%. Further, in experiment [3], the viability increase is 0.25%. Moreover, the viability is 102% in experiment [4] and 93.8% in experiment [5]. Besides, in experiment [6], the inhibition is 3.67%. For the same molecule, in experiment [7], the RAM network inhibition is 5.71%.

On to `Cc1ccc2c(c1)c1c(n2CC(O)Cn2c(C)nc3ccccc32)C(=O)CCC1` (stereo unspecified), for which the growth inhibition was -7.12% in experiment [1] and -1.9% in experiment [2]. In addition, the viability increase in experiment [3] is -0.7%. Besides, the viability is 59.2% in experiment [4] and 62.2% in experiment [5]. Besides, in experiment [6], the inhibition is 2.33%. In experiment [7], the RAM network inhibition was 7.19%.

With `Cc1c(C(=O)N2CCCCC2)sc(N)c1C#N`, the growth inhibition in experiment [1] is 4.06%; in experiment [2] it was 4.32%. Further, the viability increase in experiment [3] was -0.95%. In addition, the viability in experiment [4] is 96%; in experiment [5], 95.2%. For the same molecule, the inhibition in experiment [6] is -0.355%. For the same molecule, in experiment [7], the RAM network inhibition is 1.18%.

With `CC(C)CC(=O)Nc1ccc(C(=O)COc2ccc(-c3nnco3)cc2)cc1`, the results for the growth inhibition in experiment [1] and in experiment [2] were -0.165% and -0.795%, respectively. Moreover, the viability increase in experiment [3] was 0.84%. The viability was 88% in experiment [4] and 87% in experiment [5]. The inhibition in experiment [6] was 0.965%. Moreover, in experiment [7], the RAM network inhibition was 2.46%.

As to `CCOC(=O)N1CCN(C2CC(=O)N(c3ccccc3)C2=O)CC1` (stereo unspecified), the values for the growth inhibition in experiment [1] and in experiment [2] were 4.38% and 10.5%, respectively. The viability increase in experiment [3] was 0.58%. Moreover, the viability in experiment [4] is 100%; in experiment [5], 101%. Also, the inhibition in experiment [6] was 0.005%. The RAM network inhibition in experiment [7] is -0.04%.

On to `O=S(=O)(NCCOCCNS(=O)(=O)c1ccccc1)c1ccccc1`, for which the growth inhibition in experiment [1] is -6.38%; in experiment [2], -1.27%. Further, the viability increase in experiment [3] is 0.8%. For the same molecule, the viability is 91.2% in experiment [4] and 96.1% in experiment [5]. Moreover, the inhibition in experiment [6] is 0.05%. Besides, the RAM network inhibition in experiment [7] was 1.94%.

With `O=C(O)CCC(=O)N1CCc2cc(S(=O)(=O)N3CCC(Cc4ccccc4)CC3)ccc21`, the values for the growth inhibition in experiment [1] and in experiment [2] were -6.24% and 0.935%, respectively. For the same molecule, in experiment [3], the viability increase is -2.63%. The viability was 97.8% in experiment [4] and 82.2% in experiment [5]. The inhibition in experiment [6] was 1.47%. In experiment [7], the RAM network inhibition is 3.85%.

For the molecule `Cc1c(C(=O)NCc2ccc3c(c2)OCO3)sc2nc(-c3ccc(F)cc3)cn12`, the growth inhibition in experiment [1] was -13.8%; in experiment [2] it was -14.9%. Moreover, in experiment [3], the viability increase is 0.84%. The viability in experiment [4] was 108%; in experiment [5], 105%. The inhibition in experiment [6] was 2.14%. The RAM network inhibition in experiment [7] is 6.3%.

Consider `CCCC(=O)Nc1nc2ccc(S(=O)(=O)N3CCCCC3)cc2s1`, for which the growth inhibition in experiment [1] is -20.7%; in experiment [2] it was -19.5%. Also, the viability increase in experiment [3] was -6.94%. Further, the viability in experiment [4] was 32.5%; in experiment [5], 37.3%. For the same molecule, in experiment [6], the inhibition was 1.27%. Besides, in experiment [7], the RAM network inhibition is 1.93%.

As to `C=CCSc1nc2c(cnn2-c2ccc(C)c(C)c2)c(=O)[nH]1`, the growth inhibition was -6.23% in experiment [1] and -5.07% in experiment [2]. For the same molecule, in experiment [3], the viability increase was -1.43%. Further, the viability in experiment [4] is 93.3%; in experiment [5], 93.1%. Besides, the inhibition in experiment [6] was 4.19%. For the same molecule, in experiment [7], the RAM network inhibition was 0.11%.

In the case of `Cc1ccc(-c2nn(-c3ccccc3)cc2C(=O)N2CCOCC2)cc1`, the growth inhibition in experiment [1] is -8.14%; in experiment [2], -8.34%. In addition, in experiment [3], the viability increase is -2.21%. Besides, the viability in experiment [4] was 97.5%; in experiment [5], 89%. Further, the inhibition in experiment [6] is 0.805%. Besides, the RAM network inhibition in experiment [7] was 12.4%.

`COc1ccc(NC(=O)C2CCCNC2)cc1OCC(C)C` (stereo unspecified): the growth inhibition in experiment [1] was -15.2%; in experiment [2], -19.2%. In addition, the viability increase in experiment [3] was -1.5%. Besides, the viability in experiment [4] is 98.4%; in experiment [5] it was 97%. Further, the inhibition in experiment [6] was 1.75%. For the same molecule, the RAM network inhibition in experiment [7] was 2.92%.

For the molecule `COc1cccc(N2CCN(C(=O)c3ccc4nc(N5CCCCC5)sc4c3)CC2)c1`, the results for the growth inhibition in experiment [1] and in experiment [2] were -4.55% and 3.63%, respectively. Also, the viability increase in experiment [3] was 0.85%. Also, the viability in experiment [4] is 89.1%; in experiment [5] it was 79.2%. Moreover, the inhibition in experiment [6] is 0.805%. In addition, in experiment [7], the RAM network inhibition was 6.67%.

With `Cc1ccc(-c2nn3c(C)nnc3s2)cc1NC(=O)c1ccco1`, the growth inhibition in experiment [1] was 3.94%; in experiment [2] it was 25.2%. Further, the viability increase in experiment [3] is -5.34%. The results for the viability in experiment [4] and in experiment [5] were 113% and 103%, respectively. Further, the inhibition in experiment [6] was 2.53%. Further, the RAM network inhibition in experiment [7] was 1.06%.

As to `CCOC(=O)Cn1c(CN2CCOCC2)nc2c1c(=O)n(C)c(=O)n2C`, the figures for the growth inhibition in experiment [1] and in experiment [2] were -1.92% and -5.31%, respectively. Further, the viability increase in experiment [3] is 1.26%. In addition, the viability in experiment [4] was 107%; in experiment [5] it was 103%. Besides, in experiment [6], the inhibition was 1.72%. For the same molecule, the RAM network inhibition in experiment [7] was 2.19%.

What is called viability is a read-out of living cells in per cent, often relative to untreated cells. What is called inhibition is the drop in the measured response relative to a control, in per cent.
